Each structure is given as a SMILES string. Activity calls are given as the source filed them. No cut-off for these calls is given here.

The experiment concerns Rattus norvegicus. Description: Antiapoptotic activity against osteoblasts in ovariectomized Wistar rat at 0.1 mg/kg after 10 weeks. Format: functional, organism-based. Set-up: dose 0.1 mg/kg. The method in brief:
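After 10 weeks, lumbar vertebrae were removed. Apoptotic osteoblasts were detected by TUNEL staining (Klenow FragEL) in undecalcified, plastic-embedded sections. Values are means ± S.D.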

With `C[C@]12CC[C@@H]3c4ccc(O)cc4CC[C@H]3[C@@H]1CC[C@@H]2O`, the result was Active.

(Values after ChEMBL document CHEMBL1156469 (2007).)
